# Sampled rows, rich in hits. Any-hit rate of the full collection: about 2.7%.
# RBBP9 inhibitor: human RBBP9 inhibitors, primary screen, biochemical, fluorescence polarization, FP-Rh probe, HTS; recombinant RBBP9; inhibition, % at 7.94 µM; actives 0.2% (n = 220,000); AID 1515, 2009;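 active = inhibition above the campaign mean of all tested compounds plus 3 SD, cut at about 14% in these data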
# Target sequence (O75884 whole entry, looked up): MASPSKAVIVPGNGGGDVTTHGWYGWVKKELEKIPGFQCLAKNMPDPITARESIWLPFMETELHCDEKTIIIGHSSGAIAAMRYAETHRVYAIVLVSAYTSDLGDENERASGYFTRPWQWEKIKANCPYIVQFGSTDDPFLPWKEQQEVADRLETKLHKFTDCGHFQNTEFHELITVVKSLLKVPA
#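 Test system – recombinant human RBBP9 · Input – RBBP9 2.5 µM in dispensing solution, pre-mixing · Medium – Tris buffer pH 8.0, NaCl, Pluronic · Schedule – preincubation 30 min plus labeling 45 min at 25 °C · Measured by – fluorescence polarization · Measure – % inhibition · Controls – DMSO and no-protein wells · Replicates – one well per compound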
# PAFAH2 FP inh: PAFAH2 enzyme inhibitors, primary screen, biochemical, fluorescence polarization, human. recombinant PAFAH2, FP-rhodamine activity probe. inhibition, % at 3.39 µM. actives 0.99% (n = 340,000). AID 492956, 2010;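 active = inhibition above the mean over all tested compounds plus 3 SD, cut at about 30% in these data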;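 also: inhibitors block probe labeling of enzyme so polarization drops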
# pPAFAH inh: pPAFAH enzyme inhibitors, primary screen, biochemical, fluorescence polarization, human | Platelet-activating factor acetylhydrolase (Homo sapiens), Q13093 | recombinant pPAFAH, FP-rhodamine probe fluorescence polarization | inhibition, % at 3.39 µM | actives 1.5% (n = 330,000) | AID 463082, 2010;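 active = inhibition above the mean inhibition across the screen plus 3 SD, cut at about 25% in these data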;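 also: inhibitors block binding of the rhodamine activity-based probe so polarization drops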
# PAFAH1B3 inh: PAFAH1B3 enzyme inhibitors, primary screen, biochemical, fluorescence polarization, human | inhibition, % at 3.39 µM | actives 0.28% (n = 340,000) | recombinant PAFAH1B3, FP-rhodamine probe | AID 492972, 2010;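 active = inhibition above the screen-wide average of all tested compounds plus 3 SD, cut at about 25% in these data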
# PAFAH1B2 inh: PAFAH1B2 enzyme inhibitors, primary screen, biochemical, fluorescence polarization, human. AID 492953, 2010. actives 1.2% (n = 340,000). recombinant PAFAH1B2, FP-rhodamine activity probe. inhibition, % at 3.39 µM. Platelet-activating factor acetylhydrolase IB subunit alpha2 (Homo sapiens), P68402;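 active = inhibition above the mean of all tested compounds plus 3 SD, cut at about 24% in these data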
# Target sequence (P68402 whole entry, looked up): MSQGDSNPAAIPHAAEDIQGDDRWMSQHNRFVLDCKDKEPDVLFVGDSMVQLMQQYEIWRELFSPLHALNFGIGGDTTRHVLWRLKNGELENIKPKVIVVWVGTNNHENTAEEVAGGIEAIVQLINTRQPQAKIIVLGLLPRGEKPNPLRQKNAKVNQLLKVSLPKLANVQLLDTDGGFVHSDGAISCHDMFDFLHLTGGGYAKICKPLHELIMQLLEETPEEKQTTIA
# PAFAH1B3 confirm: PAFAH1B3 enzyme inhibitors, confirmation, biochemical, fluorescence polarization, human | shares compounds with PAFAH1B3 inh | recombinant PAFAH1B3, FP-Rh activity-based probe | inhibition, % at 3.39 µM | actives 30% (n = 390);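 active = average inhibition over triplicate runs above the hit cutoff set in the earlier primary screen, cut at about 25% in these data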
# A number is an active result; . = inactive; / = not tested or not shown; ! = not confirmed by another sample.
SMILES,RBBP9 inhibitor,PAFAH2 FP inh,pPAFAH inh,PAFAH1B3 inh,PAFAH1B2 inh,PAFAH1B3 confirm
CS/C(=N\S(=O)(=O)c1cccs1)NC(=O)CSc1nc2ccccc2s1,.,.,.,31.0!,.,.
CCCCNC(=O)c1onc(CSc2ccccc2F)c1C(=O)O,.,.,.,.,.,/
Cn1c(=O)c2cc(NCc3ccccc3)nnc2n(C)c1=O,.,.,.,66.0,.,.
CCOC(=O)c1c(NC(=O)c2ccco2)n(C2CCCCC2)c2nc3ccccc3nc12,.,.,.,58.8,.,.
O=C1c2cccc3c([N+](=O)[O-])ccc(c23)C(=O)N1c1ccccn1,.,.,.,28.7,.,38.6
CC(C)C1Nc2ccc(C(=O)O)cc2C2C=CCC21 (stereo not given),.,.,.,29.1,.,.
O=C(O)c1cccc(NN=C2c3ccccc3-c3ccccc32)c1,.,.,/,42.1,.,30.8
CCc1ccc(S(=O)(=O)Nc2cc(SCC(=O)O)c(O)c3ccccc23)cc1,.,.,.,27.8,.,.
COc1cccc(C(=O)O/N=C(\N)c2ccccn2)c1,/,.,.,.,.,/
N/C(=N\OC(=O)c1ccccc1)c1cccnc1,.,.,.,.,.,/
O=C(NCc1ccco1)c1cccc(Nc2nc3ccc(Br)cc3[nH]2)c1,.,.,.,32.0,.,.
CCc1cc[n+](C2=C([O-])c3ccccc3C(=O)/C2=N\S(=O)(=O)c2cccs2)cc1,.,.,.,40.6,.,30.9
COC(=O)c1cc2c(n1S(=O)(=O)c1ccc(C)cc1)C(=O)C(=O)c1[nH]cc(C(=O)OCc3ccccc3)c1-2,/,.,/,38.8,.,34.1
CCOC(=O)C1=C(CSc2nc(CC)c(C)cc2C#N)OC(N)=C(C#N)C1c1ccc(OC)cc1 (stereo not given),.,.,.,.,.,/
O=C(CCN1C(=O)/C(=C\c2cccs2)SC1=S)Nc1ccc(C(=O)O)cc1,/,.,.,.,.,/
COc1cc(NC(=O)CSc2nnc(-c3cc(C)on3)o2)cc(OC)c1,/,.,.,.,.,/
COc1ccccc1-n1cnnc1SC(C)C(=O)NCC1CCCO1 (stereo not given),/,.,.,.,.,/
COc1cc2c(cc1OC)CN(C(=O)/C=C/c1cc(OC)c(OC)c(OC)c1)CC2,/,.,.,29.8,.,.
Cc1ccc(OCCC(=O)OCC(=O)NNC(=O)c2ccccc2)cc1,/,.,.,.,.,/
O=C(O)c1cc(NN=C2c3ccccc3-c3ccccc32)ccc1Cl,/,.,.,47.7,.,37.2
Cc1nccn1CC(O)COc1ccc(Cl)cc1Cl (stereo not given),/,.,.,.,.,/
CCc1ccc(N2CSC3=C(C#N)C(c4cccs4)CC(=O)N3C2)cc1 (stereo not given),.,.,.,.,.,/
Oc1ccc(Cl)cc1CNc1cccc2cccnc12,/,.,.,28.3,.,.
Cc1cc(C)n(-c2ccc(C(=O)OCc3nnc(-c4ccccc4)o3)cc2)n1,.,.,.,.,.,/
CCOC(=O)c1c(C)[nH]c(C)c1C(=O)COC(=O)c1ccc([N+](=O)[O-])s1,/,.,.,45.5,.,.
Cc1ccc(S(=O)(=O)NC(C(=O)N2CCN(S(=O)(=O)c3cccc(F)c3)CC2)C(C)C)cc1 (stereo not given),/,.,/,.,.,/
Cc1ccc(NC(=O)CN(C)Cc2c(O)ccc3ccccc23)cc1,/,/,.,/,/,/
COc1cc(CCNC2=CC(=O)c3ncccc3C2=O)ccc1O,/,.,/,34.9,.,.

# Assay outcomes as filed in PubChem.
